Screening data from PubChem.
KCNK3 inh: human KCNK3 channel inhibition, primary screen. B-score at 10 µM. actives 0.84% (n = 340,000). AID 602410. CHO-KCNK3 thallium flux, FluxOR fluorescence; stronger effect = lower value. O14649;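 active = B-score under library mean minus 4 SD, starting fluorescence ratio at most library mean plus 5 SD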;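 also: more negative B-score means stronger inhibition of thallium flux through KCNK3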
Kir21 block: blocks the mouse Kir2.1 inward-rectifier potassium channel; P35561; B-score at 10 µM; actives 0.85% (n = 310,000); AID 1672; HEK293-Kir2.1, FluxOR thallium flux fluorescence; stronger effect = lower value;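 active = fluorescence ratio B-score at or below minus 3 SD of library scores, with starting-brightness B-score within 2 SD, cut at about -4.2 in these data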;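 also: channel flux triggered by added potassium and thallium sulfate stimulus; B-score of peak minus minimum fluorescence over baseline after thallium stimulus; more negative B-score means stronger Kir2.1 block with less thallium influx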
Target sequence (P35561 whole entry, looked up): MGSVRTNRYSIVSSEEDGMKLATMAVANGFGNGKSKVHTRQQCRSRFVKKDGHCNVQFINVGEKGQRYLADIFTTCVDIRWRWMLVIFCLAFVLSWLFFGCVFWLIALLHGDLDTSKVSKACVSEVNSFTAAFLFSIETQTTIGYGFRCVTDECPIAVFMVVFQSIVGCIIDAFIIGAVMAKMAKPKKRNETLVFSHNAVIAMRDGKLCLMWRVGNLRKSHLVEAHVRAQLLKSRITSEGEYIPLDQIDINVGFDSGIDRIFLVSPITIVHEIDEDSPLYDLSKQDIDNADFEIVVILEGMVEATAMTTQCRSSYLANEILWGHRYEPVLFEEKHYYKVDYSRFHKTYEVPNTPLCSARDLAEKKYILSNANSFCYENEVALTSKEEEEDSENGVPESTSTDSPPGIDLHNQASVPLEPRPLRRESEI
KCNQ1 inh: blocks the human KCNQ1 potassium channel | CHO-K1 KCNQ1, FluxOR thallium flux fluorescence; stronger effect = higher value | actives 1.3% (n = 310,000) | B-score at 10 µM | P51787;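 active = compounds whose thallium flux B-score, printed positive for inhibition, exceeds three library SD while starting fluorescence stays within three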;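 also: channel opened by potassium depolarization with thallium stimulus after 20 min compound exposure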
hERG protect: shields human hERG channel from block by proarrhythmic agents; Q12809; CHO-hERG, FluxOR thallium flux, dofetilide IC70 present; activation (rescue from dofetilide block), less the hit threshold, % at 10 µM; actives 0.51% (n = 310,000); AID 1511;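 active = activation above the mean of controls blocked by dofetilide plus 5 SD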;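 also: thallium influx through hERG after potassium depolarization seen as dye fluorescence rise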
KCNK9 inh: inhibitors of human KCNK9 two-pore domain potassium channel. AID 488922. B-score at 10 µM. HEK293 KCNK9, FluxOR thallium flux fluorescence; stronger effect = lower value. actives 1.2% (n = 310,000). Q9NPC2;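 active = ratio B-score over 3 SD below the library mean, with starting fluorescence within 5 SD of its mean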;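 also: negative B-score means less thallium flux so channel inhibition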
KCNQ1 pot: potentiators or activators of human KCNQ1 potassium channel; P51787; CHO-K1 KCNQ1, thallium flux FluxOR fluorescence; stronger effect = higher value; B-score at 10 µM; actives 0.35% (n = 310,000); AID 2648;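 active = fluorescence ratio B-score, a plate-corrected score, at least three library SD, with initial intensity B-score within 5 SD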
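Schedule – 37 °C overnight plating, 90-min dark dye load, 20-min compound pretreatment · System – stable KCNQ1 CHO-K1 line · Probe or stimulus – thallium- and potassium-containing depolarizing buffer · Measured by – kinetic FluxOR fluorescence, 10 s baseline plus 110 s post-stimulus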
Active calls of the source: *. Compounds with a hit are over-represented: about 3.7% of the library has one in this group of screens.

Results for O=C1C=CC(=O)N1CCNc1ncc(C(F)(F)F)cc1Cl ?
KCNK3 inh: inactive; Kir21 block: -5.7*; KCNQ1 inh: inactive; hERG protect: -20; KCNK9 inh: inactive; KCNQ1 pot: 18*

What do the screens show for `Cc1cccc(C)c1NC(=S)NC(=O)c1ccc(Br)o1`?
KCNK3 inh: inactive; Kir21 block: 1.7; KCNQ1 inh: inactive; hERG protect: 25*; KCNK9 inh: inactive; KCNQ1 pot: 27*

How did Cc1ccc(OCc2nc(C#N)c(N3CCCCC3)o2)cc1 do in these assays?
KCNK3 inh: inactive; Kir21 block: -2.5; KCNQ1 inh: inactive; hERG protect: -11; KCNK9 inh: inactive; KCNQ1 pot: inactive

Results for COc1ccc(C2OC[C@H]3O[C@H](O)[C@H](NC(C)=O)[C@@H](O)[C@@H]3O2)cc1 (some centres undefined) ?
KCNK3 inh: inactive

Results for S=C(NCCc1ccccc1)Nc1ccc(Cl)cc1 ?
KCNK3 inh: inactive; Kir21 block: 0.68; KCNQ1 inh: inactive; hERG protect: -10; KCNK9 inh: inactive; KCNQ1 pot: inactive

What do the screens show for `COc1cc(CNCc2ccccn2)ccc1OCc1c(Cl)cccc1Cl`?
KCNK3 inh: inactive; Kir21 block: -8.8*; KCNQ1 inh: inactive; hERG protect: -1; KCNK9 inh: inactive; KCNQ1 pot: inactive

Results for O=C(NNS(=O)(=O)c1ccc([N+](=O)[O-])cc1)c1ccccc1 ?
KCNK3 inh: inactive

How did Cc1ccc(Nc2nc(-c3cccs3)cs2)nc1 do in these assays?
KCNK3 inh: inactive; Kir21 block: 0.51; KCNQ1 inh: inactive; hERG protect: 6.1*; KCNK9 inh: inactive; KCNQ1 pot: inactive

What do the screens show for `CC(=O)/C(N=Nc1cc2c(c([N+](=O)[O-])c1C)C(C)(C)CC2(C)C)=C(\C)O`?
KCNK3 inh: inactive; Kir21 block: 0.29; KCNQ1 inh: inactive; hERG protect: -10; KCNK9 inh: inactive; KCNQ1 pot: inactive

Results for COc1ccc(/C=C2\Sc3ccc(C(=O)NCCN4CCCCCC4)cc3N(C)C2=O)cc1 ?
KCNK3 inh: inactive; Kir21 block: -3.3; KCNQ1 inh: 9*; hERG protect: -19; KCNK9 inh: inactive; KCNQ1 pot: inactive

Results for O=C(c1cc(COc2ccc(F)cc2Cl)on1)N1CCc2sccc2C1 ?
KCNK3 inh: inactive; Kir21 block: 0.89; KCNQ1 inh: inactive; hERG protect: -10; KCNK9 inh: inactive; KCNQ1 pot: inactive

Results for CCCC(c1nnnn1C(C)(C)CC)N(Cc1ccco1)Cc1cc2ccc(OC)cc2[nH]c1=O (centres undefined) ?
KCNK3 inh: inactive; Kir21 block: -0.19; KCNQ1 inh: inactive; hERG protect: -10; KCNK9 inh: -6.8*; KCNQ1 pot: inactive

What do the screens show for `Cc1ccc(-n2cccc2/C=C2/C(=N)N3C(=NC2=O)SN=C3S(C)(=O)=O)cc1`?
KCNK3 inh: inactive; Kir21 block: 1.6; KCNQ1 inh: 10*; hERG protect: -22; KCNK9 inh: inactive; KCNQ1 pot: inactive

What do the screens show for `O=C(O)c1cccc(S(=O)(=O)Nc2ccc3c(c2)CCC3)c1`?
KCNK3 inh: inactive; Kir21 block: -0.46; KCNQ1 inh: inactive; hERG protect: 0; KCNK9 inh: inactive; KCNQ1 pot: inactive

How did Cc1cc(C)nc(N(C#N)CCOc2ccc(Cl)cc2)n1 do in these assays?
KCNK3 inh: inactive; Kir21 block: -0.73; KCNQ1 inh: inactive; hERG protect: -6; KCNK9 inh: inactive; KCNQ1 pot: inactive

What do the screens show for `CCCN1C=CC(=CC=C(C#N)C#N)C=C1`?
KCNK3 inh: inactive; Kir21 block: -5.8; KCNQ1 inh: 8*; hERG protect: -14; KCNK9 inh: inactive; KCNQ1 pot: inactive

Results for COc1ccccc1N(C)S(=O)(=O)c1ccc(C)c(C(=O)NC(C)c2ccccn2)c1 (centres undefined) ?
KCNK3 inh: inactive

Results for O=C(NC(=S)Nc1ccc(C(F)(F)F)cc1)c1csnn1 ?
KCNK3 inh: inactive; Kir21 block: 0.2; KCNQ1 inh: inactive; hERG protect: 56*; KCNK9 inh: inactive; KCNQ1 pot: 141*

How did CCc1ccc(-c2cc(C)no2)cc1S(=O)(=O)N1CCN(c2ccc(C(C)=O)cc2)CC1 do in these assays?
KCNK3 inh: inactive; Kir21 block: -0.18; KCNQ1 inh: inactive; hERG protect: -18; KCNK9 inh: inactive; KCNQ1 pot: inactive

Results for CNC(=O)c1ccccc1Nc1ccc(SC(F)F)cc1 ?
KCNK3 inh: inactive; Kir21 block: 1; KCNQ1 inh: 6*; hERG protect: -12; KCNK9 inh: inactive; KCNQ1 pot: inactive

How did O=C1c2[nH]nc(-c3ccccc3O)c2C(c2cccc(Cl)c2)N1Cc1ccco1 (centres undefined) do in these assays?
KCNK3 inh: inactive; Kir21 block: 1.9; KCNQ1 inh: inactive; hERG protect: -17; KCNK9 inh: inactive; KCNQ1 pot: inactive

What do the screens show for `COc1ccc(C(=O)N2CCN(S(=O)(=O)c3ccc(Br)cc3)CC2)cc1`?
KCNK3 inh: inactive

What do the screens show for `CCn1c(SCC(N)=O)nc2c(c1=O)C1(CCCC1)Cc1ccccc1-2`?
KCNK3 inh: inactive; Kir21 block: -3.2; KCNQ1 inh: inactive; hERG protect: -4; KCNK9 inh: -6.7*; KCNQ1 pot: inactive

What do the screens show for `Cc1cc(/C=c2/sc3nc4ccccc4n3c2=O)c(C)n1-c1ccccn1`?
KCNK3 inh: inactive; Kir21 block: -1.9; KCNQ1 inh: inactive; hERG protect: -12; KCNK9 inh: inactive; KCNQ1 pot: inactive

Results for COc1ccccc1N(CC(=O)NCc1ccc2c(c1)OCO2)C(=O)CCC(=O)Nc1nccs1 ?
KCNK3 inh: inactive; Kir21 block: 0.35; KCNQ1 inh: inactive; hERG protect: 0; KCNK9 inh: inactive; KCNQ1 pot: inactive

What do the screens show for `O=S(=O)(Nc1nc2ccccc2nc1Cl)c1ccc(Br)cc1`?
KCNK3 inh: inactive; Kir21 block: -1; KCNQ1 inh: 9*; hERG protect: -10; KCNK9 inh: inactive; KCNQ1 pot: inactive

How did Cc1cc2ccccn2c1C(=O)c1ccc(F)cc1 do in these assays?
KCNK3 inh: inactive; Kir21 block: -0.52; KCNQ1 inh: inactive; hERG protect: -6; KCNK9 inh: -7.2*; KCNQ1 pot: inactive
